# High-throughput results deposited in PubChem by Johns Hopkins Ion Channel Center.
# The list is not random: actives were taken first. Their share in the collection is about 3.5%.
# MrgX1 PAM – positive allosteric modulators of MrgX1, primary screen, HEK293 cells, Fluo-4 calcium flux. Mas-related G-protein coupled receptor member X1 (Homo sapiens), Q96LB2. FDSS; stronger effect = higher value. B-score at 10 µM. actives 0.63% (n = 310,000). AID 588675, 2011;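 active means plate-corrected calcium response at least 3 library SD above typical, normal starting fluorescence, not activating the receptor alone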;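 further: compound read alongside a low EC10 to EC30 dose of BAM8-22 agonist; peak minus trough fluorescence over baseline measured at the second addition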
# RGS4 inh – RGS4 inhibitors, primary screen, cell-based, HEK293 M3R inducible RGS4, calcium flux | B-score at 10 µM | Fluo-4 calcium flux; stronger effect = higher value; triggered by carbachol at its EC20 | actives 0.45% (n = 310,000);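 active means B-score, a plate-corrected calcium signal, over three deviations above library mean, with baseline fluorescence within five deviations of library mean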;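 further: RGS4 expression induced by doxycycline in cells with stable M3 receptor; B-score is computed from the integrated fluorescence ratio over baseline after carbachol; higher B-score means a larger calcium signal and so more RGS4 inhibition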
# Target sequence (P49798 whole entry, looked up): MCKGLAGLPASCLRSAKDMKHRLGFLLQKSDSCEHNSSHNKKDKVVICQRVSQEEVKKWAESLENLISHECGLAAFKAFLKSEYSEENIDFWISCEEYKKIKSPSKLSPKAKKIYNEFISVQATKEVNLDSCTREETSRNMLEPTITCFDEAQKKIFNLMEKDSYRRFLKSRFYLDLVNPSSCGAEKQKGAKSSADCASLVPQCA
# RGS4 act – RGS4 potentiators or activators, primary screen, cell-based, HEK293 M3R inducible RGS4, calcium flux; actives 0.92% (n = 310,000); carbachol calcium flux Fluo4; stronger effect = lower value; B-score at 10 µM;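 active means B-score of the integrated calcium signal more than 4 SD below the library mean, with starting fluorescence not abnormally high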;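 further: negative B-score means reduced calcium response which marks RGS4 activation or potentiation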
#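 Reagent: ECmax carbachol challenge; Test system: M3R-expressing HEK293 line, RGS4 induced by doxycycline; Schedule: overnight RGS4 induction, 30 min dye load 37 °C, 20 min compound RT; Detection: calcium dye Fluo4 fluorescence; Read-out: Agonist-evoked peak-minus-minimum fluorescence over baseline, integrated ratio, B score.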
# MrgX1 ag – agonists of human MrgX1 receptor, primary screen, HEK293 cells, Fluo-4 calcium flux. Fluo-4 calcium fluorescence, agonist mode; stronger effect = higher value. B-score at 10 µM. actives 0.44% (n = 310,000). AID 588627, 2011;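 active means calcium response B-score plate-corrected fluorescence ratio at least 3 library SD, with starting fluorescence B-score inside 5 SD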
#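 Material – MrgX1-expressing HEK293 cells · Input – 15,000 cells seeded per well · Dosing – compound as first of three additions · Times – overnight seeding, then 1 h dark dye loading · Measured by – kinetic Fluo-4 NW fluorescence of intracellular calcium · Read-out – B-scored fluorescence response ratio · Benchmarks – positive and negative control wells on each plate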
# MrgX1 antagonist – antagonists of human MrgX1 receptor, primary screen, HEK293 cells, Fluo-4 calcium flux; AID 588676, 2011; actives 1.3% (n = 310,000); B-score at 10 µM; Mas-related G-protein coupled receptor member X1 (Homo sapiens), Q96LB2; BAM8-22 antagonism; stronger effect = lower value;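 active means calcium-response B-score plate-corrected more than 3 library SD below zero, starting fluorescence within 5 deviations, no agonist response on first addition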;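 further: peak minus trough fluorescence over baseline after final BAM8-22 challenge near maximal dose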
# RGS4 inh valid – enhanced carbachol calcium response, M3R/RGS4 cells, RGS4 inhibitor project, cell-based, validation screen, HEK293 M3R/RGS4, calcium flux. shares compounds with RGS4 inh. actives 65% (n = 1,700). calcium response, % at 10 µM. carbachol calcium Fluo-4 fluorescence; carbachol added at its EC20; 0 = buffer wells, 100 = carbachol control;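 active means duplicate-averaged calcium response above the buffer-only control mean plus 5 SD of those controls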;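 further: integrated fluorescence ratio F max minus min over baseline F0; higher response in RGS4-induced cells means RGS4 inhibition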
# RGS4 uninduced – carbachol calcium response in non-induced M3R cells, confirmation, counter-screen for RGS4 inhibitor project, cell-based, HEK293 M3R. shares compounds with RGS4 inh. carbachol calcium Fluo-4; submaximal (EC20) carbachol stimulus; buffer wells 0%, carbachol control wells 100%. activity (percent), % at 10 µM. actives 20% (n = 1,900). AID 493000, 2010; call rule not given here;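 further: RGS4 induction absent so cells express M3R without RGS4; higher means more calcium signal and flags a non-specific hit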
# RGS4 inh ctr2 – second RGS4 inhibitor counter-screen in uninduced cells lacking carbachol; shares compounds with RGS4 inh; HEK293 M3R/RGS4 non-induced, Fluo-4 calcium, no carbachol; normalised: buffer wells 0%, carbachol wells 100%; calcium response (agonist-mode artifact), % at 10 µM; actives 22% (n = 1,900); AID 493001;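 active means duplicate-averaged calcium rise in uninduced cells above buffer wells' mean plus 5 SD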
# Active calls of the source: *; i = inactive; . = no result shown.
SMILES,MrgX1 PAM,RGS4 inh,RGS4 act,MrgX1 ag,MrgX1 antagonist,RGS4 inh valid,RGS4 uninduced,RGS4 inh ctr2
Cc1ccc2[nH]c(=O)c(CN(Cc3cccs3)Cc3nnnn3CC3CCCO3)cc2c1 (configuration not stated),i,i,i,i,i,.,.,.
CN(C)CCCNC(=O)/C(=C\c1ccc(-c2ccc(Br)cc2)o1)NC(=O)c1ccccc1,i,i,i,i,i,.,.,.
CS(=O)(=O)c1ccc(C(=O)NCCN2C(=O)S/C(=C\c3cccnc3)C2=O)cc1[N+](=O)[O-],i,5.72*,i,i,i,22.5%*,i,i
CC(=O)c1c[nH]c(C(=O)NCc2ccccc2Cl)c1,i,5.22*,i,i,i,i,i,i
Cc1noc(NS(=O)(=O)c2ccc(NC(=O)c3nn(-c4ccccc4)ccc3=O)cc2)c1C,i,i,i,i,i,i,i,i
CCCCNc1c(-c2ccc(-c3cccc(Cl)c3)cc2)nc2ccccn12,i,i,i,i,i,.,.,.
O=C(Cn1cc2c(n1)CCCCC2)N1CCc2ccccc2C1,i,i,i,i,i,.,.,.
O=[N+]([O-])c1cc([N+](=O)[O-])c(Oc2c(F)cccc2F)cc1NN1CCCCC1,i,i,i,i,i,.,.,.
COc1ccc(Cl)cc1NC(=O)c1cc(-c2cc(C)ccc2O)n[nH]1,i,i,i,i,i,i,i,i
CCCc1cc(C(=O)Nc2ccc(C(=O)c3ccccc3)cc2)n(C)n1,i,i,i,i,i,.,.,.
CCn1c2ccc(C)cc2c2nnc(SCCN3CCCCC3)nc21,i,i,i,i,i,.,.,.
COc1ccccc1N1CCN(C(=O)c2c(-c3c(F)cccc3Cl)noc2C)CC1,.,i,i,.,.,.,.,.
C=CCNC(=O)/C(C#N)=C/c1ccc(OS(=O)(=O)c2ccc(C)cc2)c(OC)c1,i,4.84*,i,i,i,14.0%*,i,i
Cc1noc(/C=C/c2ccccn2)c1[N+](=O)[O-],i,6.84*,i,i,i,27.0%*,29.5%*,i
CCc1nn(C(C)C(=O)NCCc2ccccc2)c(=O)c2cc3occc3n12 (configuration not stated),i,i,i,i,i,.,.,.
Cc1ccccc1Nc1nc(N)nc(CN(C)Cc2ccccc2Cl)n1,i,i,i,i,i,.,.,.
COc1ccc(/C=N/NC(=O)CC(=O)NCc2cccnc2)cc1[N+](=O)[O-],i,i,i,i,i,.,.,.
C=CC(C)(C)c1c(O)c(CC=C(C)C)c(O)c2c(=O)c3ccc(O)c(O)c3oc12,i,6.01*,i,i,i,9.5%*,i,i
O=C(O)c1cc2c(N3CCC(Cc4ccccc4)CC3)ncnc2s1,i,16.6*,i,i,i,57.5%*,50.5%*,i
O=C(O)COc1ccccc1/C=N/NC(=O)CSc1nc2ccccc2n1Cc1ccccc1Cl,i,i,i,i,i,.,.,.
O=C(O)CCn1cc(/C=C/C(=O)c2ccc(Cl)cc2)c(-c2ccc(Br)cc2)n1,i,.,.,i,i,.,.,.
